Results: ChEMBL document CHEMBL1157882, “Novel 2-[(benzylamino)methyl]pyrrolidine-3,4-diol derivatives as alpha-mannosidase inhibitors and with antitumor activities against hematological and solid malignancies” (Bioorg Med Chem, 2010)
The source made the active and inactive calls. The calls are words filed in the database; no cut-off is given here.

Columns and labels:
[1] = Cytotoxicity in human multiple myeloma cells assessed as pre-necrotic cells at 100 uM after 24 hrs by annexin V/propidium iodide staining based flow cytometry (reference value: 42.1%); type: functional, Multiple myeloma cell
A549 = experiment: Cytotoxicity against human A549 cells after 72 hrs by colorimetric assay; type: functional, cell-based; conditions: Homo sapiens, A549, 72 h; read-out: IC50
Method in brief: (§1)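 Cells grown in McCoy's medium (adherent lines) or RPMI-1640 (U266), each with 10% FBS, L-glutamine and antibiotics, at 37 °C in 5% CO₂. Compound dissolved as a 100 mM DMSO stock, final DMSO ≤0.4%. Cells were exposed for 72 h across a 10^-2 to 400 µM range. Viability was read by CellTiter 96 Aqueous (2–4 h incubation, absorbance 490 nm). Triplicate wells; IC50 from curve fitting.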

SK-BR-3 [2] = experiment: Increase in CDKN1C mRNA level in human SKBR3 cells at 50 uM after 12 hrs by TLDA; type: functional, cell-based
Method in brief: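 SKBR3 and MCF7 cells seeded at 2 × 10⁵ per well, treated 12 h with 50 µM compound (DMSO stock); total RNA extracted, cDNA made with random hexamers, gene expression profiled by TaqMan low-density arrays (qPCR, duplicate per gene). Normalised to RPLP0; fold change versus DMSO vehicle-treated cells, calculated as 2^-ΔΔCT.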

[3] = Cytotoxicity in human multiple myeloma cells assessed as viable cells at 50 uM after 24 hrs by annexin V/propidium iodide staining based flow cytometry (reference value: 48.2%); type: functional; conditions: Multiple myeloma cell, read-out: Activity
Bos taurus = organism: Bos taurus; experiment: Inhibition of beta-N-acetylglucosaminidase from bovine kidney at pH 4; parameters: concentration or dose not given beside the values; conditions: concentration not given here
Aspergillus niger = experiment: Inhibition of beta-xylosidase from Aspergillus niger at pH 5; parameters: concentration or dose not given beside the values; conditions: concentration not given here
U-266 = experiment: Cytotoxicity against human U266 cells after 72 hrs by colorimetric assay; type: functional, cell-based; conditions: Homo sapiens, U-266, 72 h; read-out: IC50; method in brief: as §1
Jurkat = experiment: Cytotoxicity in human Jurkat cells overexpressing Bcl2 assessed as cell death at 50 uM after 72 hrs by propidium iodide-staining based flow cytometry; type: functional
Method in brief: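 Jurkat T cells stably overexpressing Bcl-2, plus vector controls, in RPMI-1640 with 10% FBS. Seeded at 4×10⁴ per well and treated for 72 h with 40 µM etoposide, 2 µM doxorubicin or 50 µM compound. Dead cells counted by propidium iodide staining and flow cytometry; means of triplicates with SD.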

[4] = Cytotoxicity in human B-CLL assessed as early apoptotic cells at 50 uM after 24 hrs by annexin V/propidium iodide staining based flow cytometry (reference value: 3.6 to 20.2%); type: functional
[5] = Cytotoxicity in human B-CLL assessed as late apoptotic/necrotic cells at 200 uM after 24 hrs by annexin V/propidium iodide staining based flow cytometry (reference value: 10 to 14.7%); type: functional
SK-BR-3 [6] = experiment: Cell cycle arrest in human SKBR3 cells by accumulation of cells at G2/M phase at 50 uM after 48 hrs by propidium iodide-staining based flow cytometry (reference value: 16%); type: functional
[7] = Cytotoxicity in human B-CLL assessed as early apoptotic cells at 200 uM after 24 hrs by annexin V/propidium iodide staining based flow cytometry (reference value: 3.6 to 20.2%); type: functional
SK-BR-3 [8] = experiment: Cell cycle arrest in human SKBR3 cells by accumulation of cells at G1 phase at 100 uM after 48 hrs by propidium iodide-staining based flow cytometry (reference value: 54%); type: functional
[9] = target: Glucoamylase (Aspergillus niger) (UniProt P69328); experiment: Inhibition of amyloglucosidase from Aspergillus niger at 1 mM at pH 5
Method in brief: (§2)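 Glycosidase panel of commercial enzymes assayed at each enzyme's optimal pH with compound at 1 mM; percentage inhibition of enzyme activity calculated.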

Canavalia ensiformis = experiment: Inhibition of alpha-mannosidase from jack bean at 1 mM at pH 5; method in brief: as §2
[10] = Cytotoxicity against human U87 cells after 72 hrs by colorimetric assay; type: functional, cell-based, U-87MG ATCC; conditions: Homo sapiens, U-87 MG, 72 h; read-out: IC50; method in brief: as §1
[11] = target: T1, Beta-galactosidase (Aspergillus oryzae) (UniProt Q2U7N3); experiment: Inhibition of beta-galactosidase from Aspergillus oryzae at 1 mM at pH 4; method in brief: as §2
T1 sequence (whole entry): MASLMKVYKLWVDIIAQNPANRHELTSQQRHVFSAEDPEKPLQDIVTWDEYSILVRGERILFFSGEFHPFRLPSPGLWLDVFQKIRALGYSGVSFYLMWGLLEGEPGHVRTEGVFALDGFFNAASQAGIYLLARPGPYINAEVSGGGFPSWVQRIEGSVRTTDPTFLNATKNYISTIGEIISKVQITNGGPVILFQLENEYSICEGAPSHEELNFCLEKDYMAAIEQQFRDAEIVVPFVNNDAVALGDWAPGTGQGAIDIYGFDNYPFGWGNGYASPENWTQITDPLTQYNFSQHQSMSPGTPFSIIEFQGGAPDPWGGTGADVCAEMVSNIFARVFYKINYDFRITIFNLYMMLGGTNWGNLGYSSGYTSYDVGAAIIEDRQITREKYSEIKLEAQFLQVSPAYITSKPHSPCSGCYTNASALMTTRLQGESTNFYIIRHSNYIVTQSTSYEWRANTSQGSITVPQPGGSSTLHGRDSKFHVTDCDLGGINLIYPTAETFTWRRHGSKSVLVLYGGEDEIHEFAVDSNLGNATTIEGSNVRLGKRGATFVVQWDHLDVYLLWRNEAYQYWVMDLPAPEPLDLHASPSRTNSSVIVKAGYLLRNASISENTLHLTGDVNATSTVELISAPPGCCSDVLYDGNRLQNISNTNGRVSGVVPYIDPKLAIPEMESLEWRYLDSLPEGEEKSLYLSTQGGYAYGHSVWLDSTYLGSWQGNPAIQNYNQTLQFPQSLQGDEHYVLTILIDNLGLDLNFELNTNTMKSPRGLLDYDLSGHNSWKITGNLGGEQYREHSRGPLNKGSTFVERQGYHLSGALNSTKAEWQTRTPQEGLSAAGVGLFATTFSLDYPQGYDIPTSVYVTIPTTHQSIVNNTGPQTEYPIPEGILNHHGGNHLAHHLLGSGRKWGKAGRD

[12] = Cytotoxicity in human B-CLL assessed as viable cells at 200 uM after 24 hrs by annexin V/propidium iodide staining based flow cytometry (reference value: 65.8 to 78%); type: functional; conditions: read-out: Activity
MDA-MB-231 = experiment: Cytotoxicity against human MDA-MB-231 cells after 72 hrs by colorimetric assay; type: functional, cell-based; conditions: Homo sapiens, MDA-MB-231, 72 h; read-out: IC50; method in brief: as §1
Oryza sativa = experiment: Inhibition of alpha-glucosidase from rice at 1 mM at pH 4; method in brief: as §2
[13] = Cytotoxicity in human B-CLL assessed as pre-necrotic cells at 50 uM after 24 hrs by annexin V/propidium iodide staining based flow cytometry (reference value: 1.3 to 3.7%); type: functional
[14] = target: Beta-galactosidase (Escherichia coli) (UniProt Q8VNN2); experiment: Inhibition of beta-galactosidase from Escherichia coli at 1 mM at pH 7; method in brief: as §2
[15] = Inhibition of alpha-mannosidase from jack bean at pH 5; parameters: species or system Canavalia ensiformis
SK-BR-3 [16] = experiment: Cytotoxicity against human SKBR3 cells after 72 hrs by colorimetric assay; type: functional, cell-based; conditions: Homo sapiens, SK-BR-3, 72 h; read-out: IC50; method in brief: as §1

Chain of Beta-galactosidase (Escherichia coli) (Q8VNN2 whole entry, looked up): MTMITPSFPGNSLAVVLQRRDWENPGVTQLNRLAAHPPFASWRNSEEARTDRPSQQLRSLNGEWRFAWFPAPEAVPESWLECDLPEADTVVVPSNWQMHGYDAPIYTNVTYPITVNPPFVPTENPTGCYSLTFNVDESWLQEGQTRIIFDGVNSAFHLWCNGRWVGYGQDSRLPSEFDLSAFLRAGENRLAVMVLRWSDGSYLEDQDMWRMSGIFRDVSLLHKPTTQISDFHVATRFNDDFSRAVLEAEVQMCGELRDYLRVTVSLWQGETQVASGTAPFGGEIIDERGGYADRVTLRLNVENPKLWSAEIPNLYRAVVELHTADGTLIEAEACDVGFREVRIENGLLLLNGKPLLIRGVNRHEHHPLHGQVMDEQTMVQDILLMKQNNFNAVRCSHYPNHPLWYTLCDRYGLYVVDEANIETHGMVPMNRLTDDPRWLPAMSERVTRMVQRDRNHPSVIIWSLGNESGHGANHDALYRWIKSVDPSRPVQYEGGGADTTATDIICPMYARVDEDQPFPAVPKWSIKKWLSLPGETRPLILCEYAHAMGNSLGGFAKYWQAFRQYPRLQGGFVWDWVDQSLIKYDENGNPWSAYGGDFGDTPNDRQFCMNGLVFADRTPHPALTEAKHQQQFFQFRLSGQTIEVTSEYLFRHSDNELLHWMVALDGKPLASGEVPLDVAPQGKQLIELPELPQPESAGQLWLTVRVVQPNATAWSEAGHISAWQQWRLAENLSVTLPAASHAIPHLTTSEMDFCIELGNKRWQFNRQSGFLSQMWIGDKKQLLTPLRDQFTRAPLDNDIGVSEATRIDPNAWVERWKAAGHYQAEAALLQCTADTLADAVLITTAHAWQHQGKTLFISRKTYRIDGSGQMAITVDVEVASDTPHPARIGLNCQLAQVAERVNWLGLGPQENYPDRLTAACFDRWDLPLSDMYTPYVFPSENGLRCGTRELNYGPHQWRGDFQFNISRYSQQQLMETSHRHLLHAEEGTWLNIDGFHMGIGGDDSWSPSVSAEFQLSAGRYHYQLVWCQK
Chain of Glucoamylase (Aspergillus niger) (P69328 whole entry): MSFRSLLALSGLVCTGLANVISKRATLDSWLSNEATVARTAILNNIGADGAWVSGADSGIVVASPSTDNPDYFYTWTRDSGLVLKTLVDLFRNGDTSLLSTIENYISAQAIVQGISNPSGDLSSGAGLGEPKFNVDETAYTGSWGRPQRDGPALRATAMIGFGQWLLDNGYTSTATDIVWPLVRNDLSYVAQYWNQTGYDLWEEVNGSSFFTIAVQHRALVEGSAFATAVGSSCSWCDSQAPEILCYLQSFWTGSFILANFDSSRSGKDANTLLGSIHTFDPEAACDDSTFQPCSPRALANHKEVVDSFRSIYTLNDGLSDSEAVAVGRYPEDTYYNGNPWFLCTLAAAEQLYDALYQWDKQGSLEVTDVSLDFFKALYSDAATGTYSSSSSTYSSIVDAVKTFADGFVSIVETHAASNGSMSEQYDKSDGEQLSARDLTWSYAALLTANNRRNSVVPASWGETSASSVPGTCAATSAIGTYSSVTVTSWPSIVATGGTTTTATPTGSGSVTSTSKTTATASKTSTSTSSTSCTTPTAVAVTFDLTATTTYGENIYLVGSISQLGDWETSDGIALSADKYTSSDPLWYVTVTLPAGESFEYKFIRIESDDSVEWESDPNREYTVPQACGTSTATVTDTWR

OC[C@H](NC[C@H]1NC[C@H](O)[C@@H]1O)c1ccc(-c2ccc(C(F)(F)F)cc2)cc1
Activity [1]: 17% | IC50 (A549): 152 µM | Activity (SK-BR-3 [2]): Active | viability at 50 µM [3]: 42.8% | inhibition (Bos taurus): < 10% | inhibition (Aspergillus niger): 52% | IC50 (U-266): 50 µM | Activity (Jurkat): Active | Activity [4]: 11.3% | Activity [5]: 55.6% | Activity (SK-BR-3 [6]): 13% | Activity [7]: 1% | Activity (SK-BR-3 [8]): 48% | inhibition [9]: < 10% | inhibition (Canavalia ensiformis): 98% | IC50 [10]: 80 µM | inhibition [11]: < 10% | viability at 200 µM [12]: 1.6% | IC50 (MDA-MB-231): 66 µM | inhibition (Oryza sativa): < 10% | Activity [13]: 0.8% | inhibition [14]: < 10% | IC50 [15]: 5 µM | Ki [15]: 2.7 µM | IC50 (SK-BR-3 [16]): 48 µM
